According to ChEMBL document CHEMBL1145867, “Muraymycins, novel peptidoglycan biosynthesis inhibitors: synthesis and SAR of their analogues” (2003):
≈ marks a conversion by molar mass, not a printed value. Calls of active or inactive are those of the source. No cut-off for these calls is given here.

Experiments:
[1] = system: Enterococcus sp.; assay: In vitro antimicrobial activity against Enterococci; assay type: functional
How it was run: (§1)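 Broth microdilution per NCCLS guidance. Serial dilutions of each agent in microtiter plates are inoculated with each organism to 10⁵ CFU/mL and incubated 18–22 h at 35 C in ambient air. MIC is the lowest concentration giving complete growth inhibition, judged by the unaided eye.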

[2] = system: Staphylococcus sp.; assay: In vitro antimicrobial activity against Staphylococci; assay type: functional, staphyl ococcus species; how it was run: as §1
[3] = system: Bacteria; assay: In vitro antimicrobial activity against gram-negative organisms (10); assay type: functional; how it was run: as §1
[4] = The inhibitory activity of compound against MraY or MurG at 25 ug/mL; No Inhibition
[5] = The inhibitory activity of compound against MraY or MurG at 50 ug/mL; No Inhibition
[6] = The inhibitory activity of compound against MraY or MurG at 100 ug/mL; No Inhibition
[7] = The inhibitory activity of compound against MraY or MurG at 12.5 ug/mL; No Inhibition
[8] = The inhibitory activity of compound against MraY or MurG at 6.25 ug/mL; No Inhibition
[9] = The inhibitory activity of compound against MraY or MurG at 50 ug/mL; Inhibit
[10] = The inhibitory activity of compound against MraY or MurG at 100 ug/mL; Inhibit

Row | MIC [1] | MIC [2] | MIC [3] | Inhibitory activity [4] | Inhibitory activity [5] | Inhibitory activity [6] | Inhibitory activity [7] | Inhibitory activity [8] | Inhibitory activity [9] | Inhibitory activity [10] | Structure (SMILES)
1 | > 128 µg/mL | > 128 µg/mL | > 128 µg/mL |  |  |  |  |  |  |  | COc1ccc(Cn2c(=O)ccn([C@@H]3OC([C@H](O)[C@H](NCCCNC(=O)[C@@H](CC(C)C)NC(=O)OCc4ccccc4)C(=O)OC(C)(C)C)[C@@H](O)[C@H]3O)c2=O)cc1 (stereo not given in full)
2 | 128 µg/mL (≈ 211 µM) | > 128 µg/mL | > 128 µg/mL |  |  |  |  |  |  |  | COc1ccc(Cn2c(=O)ccn([C@@H]3OC([C@H](O)[C@H](NCCCNC(=O)[C@H](N)CC(C)C)C(=O)O)[C@@H](O)[C@H]3O)c2=O)cc1 (stereo not given in full)
3 | 64 µg/mL (≈ 69.4 µM) | > 128 µg/mL | > 128 µg/mL |  |  |  |  |  |  |  | CC(C)C(O)[C@@H](NC(=O)OCc1ccccc1)C(=O)NCCCN[C@H](C(=O)OC(C)(C)C)[C@@H](O)C1O[C@@H](n2ccc(=O)[nH]c2=O)[C@H](O[Si](C)(C)C(C)(C)C)[C@@H]1O[Si](C)(C)C(C)(C)C (stereo not given in full)
4 | > 128 µg/mL | > 128 µg/mL | > 128 µg/mL |  |  |  |  |  |  |  | COc1ccc(Cn2c(=O)ccn([C@@H]3OC([C@H](O)[C@H](NCCCNC(=O)[C@H](N)CC(C)C)C(=O)OC(C)(C)C)[C@@H](O)[C@H]3O)c2=O)cc1 (stereo not given in full)
5 | 128 µg/mL (≈ 130 µM) | > 128 µg/mL | > 128 µg/mL |  |  |  |  |  |  |  | COc1ccc(Cn2c(=O)ccn([C@@H]3OC([C@H](O)[C@H](NCCCNC(=O)[C@@H](C)NC(=O)OCc4ccccc4)C(=O)OC(C)(C)C)[C@@H](O[Si](C)(C)C(C)(C)C)[C@H]3O[Si](C)(C)C(C)(C)C)c2=O)cc1 (stereo not given in full)
6 | 64 µg/mL (≈ 48.7 µM) | 128 µg/mL (≈ 97.4 µM) | 64 µg/mL (≈ 48.7 µM) |  |  |  |  |  |  |  | COc1ccc(Cn2c(=O)ccn([C@@H]3OC([C@H](O)[C@H](NCCCNC(=O)[C@H](NC(=O)[C@H](CCC/N=C(\N)N[N+](=O)[O-])NC(=O)N[C@H](C(=O)OCc4ccccc4)C(C)C)C(C)O)C(=O)OC(C)(C)C)[C@@H](O[Si](C)(C)C(C)(C)C)[C@H]3O[Si](C)(C)C(C)(C)C)c2=O)cc1 (stereo not given in full)
7 | 128 µg/mL (≈ 173 µM) | > 128 µg/mL | > 128 µg/mL |  |  |  |  |  |  |  | COc1ccc(Cn2c(=O)ccn([C@@H]3OC([C@H](O)[C@H](NCCCNC(=O)[C@@H](CC(C)C)NC(=O)OCc4ccccc4)C(=O)O)[C@@H](O)[C@H]3O)c2=O)cc1 (stereo not given in full)
8 | 4 µg/mL (≈ 3.58 µM) | > 128 µg/mL | > 128 µg/mL |  |  |  |  |  |  |  | COc1ccc(Cn2c(=O)ccn([C@@H]3OC([C@H](O)[C@H](NCCCNC(=O)[C@@H](CC(=O)OCc4ccccc4)NC(=O)OCc4ccccc4)C(=O)OC(C)(C)C)[C@@H](O[Si](C)(C)C(C)(C)C)[C@H]3O[Si](C)(C)C(C)(C)C)c2=O)cc1 (stereo not given in full)
9 | > 128 µg/mL | > 128 µg/mL | > 128 µg/mL |  |  |  |  |  |  |  | COc1ccc(Cn2c(=O)ccn([C@@H]3OC([C@H](O)[C@H](NCCCNC(=O)[C@@H](CC(C)C)NC(=O)[C@H](CCC/N=C(\N)N[N+](=O)[O-])NC(=O)N[C@H](C(=O)OCc4ccccc4)C(C)C)C(=O)OC(C)(C)C)[C@@H](O[Si](C)(C)C(C)(C)C)[C@H]3O[Si](C)(C)C(C)(C)C)c2=O)cc1 (stereo not given in full)
10 | > 128 µg/mL | > 128 µg/mL | > 128 µg/mL |  |  |  |  |  |  |  | COc1ccc(Cn2c(=O)ccn([C@@H]3OC([C@H](O)[C@H](NCCCNC(=O)[C@H](NC(=O)[C@H](CCC/N=C(\N)N[N+](=O)[O-])NC(=O)N[C@H](C(=O)OCc4ccccc4)C(C)C)C(O)C(C)C)C(=O)OC(C)(C)C)[C@@H](O[Si](C)(C)C(C)(C)C)[C@H]3O[Si](C)(C)C(C)(C)C)c2=O)cc1 (stereo not given in full)
11 | > 128 µg/mL | > 128 µg/mL | > 128 µg/mL |  |  |  |  |  |  |  | COc1ccc(Cn2c(=O)ccn([C@@H]3OC([C@H](O)[C@H](NCCCNC(=O)[C@@H](CCCCNC(=O)OCc4ccccc4)NC(=O)OCc4ccccc4)C(=O)OC(C)(C)C)[C@@H](O[Si](C)(C)C(C)(C)C)[C@H]3O[Si](C)(C)C(C)(C)C)c2=O)cc1 (stereo not given in full)
12 | > 128 µg/mL | > 128 µg/mL | > 128 µg/mL |  |  |  |  |  |  |  | COc1ccc(Cn2c(=O)ccn([C@@H]3OC([C@H](O)[C@H](NCCCNC(=O)[C@@H](CC(C)C)NC(=O)[C@H](CCCN=C(N)N)NC(=O)N[C@H](C(=O)O)C(C)C)C(=O)OC(C)(C)C)[C@@H](O[Si](C)(C)C(C)(C)C)[C@H]3O[Si](C)(C)C(C)(C)C)c2=O)cc1 (stereo not given in full)
13 | 128 µg/mL (≈ 119 µM) | 128 µg/mL (≈ 119 µM) | > 128 µg/mL |  |  |  |  |  |  |  | COc1ccc(Cn2c(=O)ccn([C@@H]3OC([C@H](O)[C@H](NCCCNC(=O)[C@@H](CCc4ccccc4)NC(=O)OCc4ccccc4)C(=O)OC(C)(C)C)[C@@H](O[Si](C)(C)C(C)(C)C)[C@H]3O[Si](C)(C)C(C)(C)C)c2=O)cc1 (stereo not given in full)
14 | > 128 µg/mL | > 128 µg/mL | > 128 µg/mL | inactive | inactive | inactive | inactive | inactive |  |  | COc1ccc(Cn2c(=O)ccn([C@@H]3OC([C@H](O)[C@H](NCCCNC(=O)[C@@H](CC(C)C)NC(=O)[C@H](CCCN=C(N)N)NC(=O)N[C@H](C(=O)O)C(C)C)C(=O)O)[C@@H](O)[C@H]3O)c2=O)cc1 (stereo not given in full)
15 | 128 µg/mL (≈ 123 µM) | > 128 µg/mL | > 128 µg/mL |  |  |  |  |  |  |  | COc1ccc(Cn2c(=O)ccn([C@@H]3OC([C@H](O)[C@H](NCCCNC(=O)[C@H](NC(=O)OCc4ccccc4)C(O)C(C)C)C(=O)OC(C)(C)C)[C@@H](O[Si](C)(C)C(C)(C)C)[C@H]3O[Si](C)(C)C(C)(C)C)c2=O)cc1 (stereo not given in full)
16 | > 128 µg/mL | > 128 µg/mL | > 128 µg/mL | inactive | inactive | inactive | inactive | inactive |  |  | COc1ccc(Cn2c(=O)ccn([C@@H]3OC([C@H](O)[C@H](NCCCNC(=O)[C@H](N)CCC(=O)OC(C)(C)C)C(=O)OC(C)(C)C)[C@@H](O[Si](C)(C)C(C)(C)C)[C@H]3O[Si](C)(C)C(C)(C)C)c2=O)cc1 (stereo not given in full)
17 | > 128 µg/mL | > 128 µg/mL | > 128 µg/mL | inactive | inactive | inactive | inactive | inactive |  |  | COc1ccc(Cn2c(=O)ccn([C@@H]3OC([C@H](O)[C@H](NCCCNC(=O)[C@H](N)CCc4ccccc4)C(=O)OC(C)(C)C)[C@@H](O[Si](C)(C)C(C)(C)C)[C@H]3O[Si](C)(C)C(C)(C)C)c2=O)cc1 (stereo not given in full)
18 | 4 µg/mL (≈ 4.06 µM) | 16 µg/mL (≈ 16.3 µM) | 128 µg/mL (≈ 130 µM) | inactive |  |  | inactive | inactive | Inhibit | Inhibit | COc1ccc(Cn2c(=O)ccn([C@@H]3OC([C@H](O)[C@H](NCCCNC(=O)[C@H](N)CC(=O)OCc4ccccc4)C(=O)OC(C)(C)C)[C@@H](O[Si](C)(C)C(C)(C)C)[C@H]3O[Si](C)(C)C(C)(C)C)c2=O)cc1 (stereo not given in full)
19 | > 128 µg/mL | 128 µg/mL (≈ 117 µM) | > 128 µg/mL |  |  |  |  |  |  |  | COc1ccc(Cn2c(=O)ccn([C@@H]3OC([C@H](O)[C@H](NCCCNC(=O)[C@@H](CCC(=O)OC(C)(C)C)NC(=O)OCc4ccccc4)C(=O)OC(C)(C)C)[C@@H](O[Si](C)(C)C(C)(C)C)[C@H]3O[Si](C)(C)C(C)(C)C)c2=O)cc1 (stereo not given in full)

Row | Structure (SMILES) | MIC [1] | MIC [2] | MIC [3] | Inhibitory activity [4] | Inhibitory activity [5] | Inhibitory activity [6] | Inhibitory activity [7] | Inhibitory activity [8] | Inhibitory activity [9] | Inhibitory activity [10]
20 | COc1ccc(Cn2c(=O)ccn([C@@H]3OC([C@H](O)[C@H](NCCCNC(=O)[C@@H](CC(C)C)NC(=O)[C@H](CCC/N=C(\N)N[N+](=O)[O-])NC(=O)N[C@H](C(=O)OCc4ccccc4)C(C)C)C(=O)O)[C@@H](O)[C@H]3O)c2=O)cc1 (stereo not given in full) | > 128 µg/mL | > 128 µg/mL | > 128 µg/mL |  |  |  |  |  |  | 
